RanGTP-Impb inh – disruptors of Ran-importin-beta complex formation – biochemical, FRET, CFP-Ran, YFP-importin-beta, homogeneous, primary screen. cell-free CFP-Ran/YFP-importin-beta FRET ratio. inhibition, % (test concentration not listed). 1.1% of 300,000 active. AID 2216;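 active means more than half of the replicate wells show a fall in the fluorescence ratio signal beyond about 16%, limit read from the data, passing the limit was not always enough; inconclusive means exactly half of the replicate wells pass the set limit; inactive means fewer than half of replicates pass the limit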;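 further: 0% = DMSO wells and 100% = Ran loaded with GDP instead of GTP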
Rce1 inhib – blocks yeast Ras-converting enzyme; yeast membranes, quenched prenylated peptide cleavage fluorescence; calls only; 0.27% of 290,000 active; AID 2563;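 active means fall in fluorescence gain of 50% or more versus controls, with final raw signal at or below 3038400; inconclusive means same 50% fall but final raw signal above 3038400; inactive means fall in fluorescence gain under 50%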;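 further: plate controls were neutral control wells for no effect and wells lacking membranes for full effect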
Target sequence (Q03530 whole entry, looked up): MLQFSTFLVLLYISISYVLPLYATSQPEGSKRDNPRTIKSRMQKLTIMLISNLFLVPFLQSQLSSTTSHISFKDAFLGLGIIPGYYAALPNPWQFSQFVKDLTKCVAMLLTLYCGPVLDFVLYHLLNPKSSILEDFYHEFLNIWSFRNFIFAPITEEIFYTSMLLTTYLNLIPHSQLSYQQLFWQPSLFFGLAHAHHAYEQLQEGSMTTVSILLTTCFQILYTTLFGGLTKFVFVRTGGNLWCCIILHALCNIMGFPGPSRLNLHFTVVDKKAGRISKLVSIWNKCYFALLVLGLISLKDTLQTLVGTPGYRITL
Runt-CBFb FRET – blocks binding of human RUNX1 Runt domain to CBFb; AID 1496; 0.46% of 220,000 active; inhibition, % at 20 µM; Cerulean-Runt/Venus-CBFb FRET ratio 530/480, 1 h; Q01196+Q13951;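 active means inhibition over about 50% at 20 µM in the single-dose screen, limit read from the data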;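 further: 0% = DMSO wells and 100% = excess unlabeled CBFb competitor control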
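System: Cerulean-labeled Runt domain protein | Quantity: 100 nM of each labeled protein | Schedule: 1 h compound exposure, room temperature | Detection: Fluorescence energy transfer, 422 nm excitation, 530/480 nm emission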
Vif inh – HIV Vif inhibition; HEK293T cells, Vif self-association by quenched fluorescence, imaging, 24 h; 0.35% of 340,000 active; inhibition, % at 7.49 µM; in the data active means inhibition above about 50%, passing the limit was not always enough; inconclusive means no clear call, values can overlap the other calls; inactive means below about 31%
Runt-SMMHC FRET – inhibitors of human RUNX1 Runt domain binding to CBFb-SMMHC. inhibition, % at 20 µM. Cerulean-Runt/Venus-CBFb-SMMHC FRET ratio 530/480, 1 h. AID 1434. Q01196+Q13951. 0.74% of 220,000 active;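 active means mean inhibition across duplicate retests at 20 µM reaching about 50%, limit read from the data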;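 further: 0% = DMSO wells and 100% = wells with excess untagged CBFb-SMMHC; inhibitors lower the FRET ratio by blocking Runt binding to CBFb-SMMHC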
An asterisk follows results filed as active; i = inactive; u = inconclusive; x = no result given; + = active, no number. This is a sample that favours compounds with a hit; in the whole collection about 1.7% have one here.

SMILES | RanGTP-Impb inh | Rce1 inhib | Runt-CBFb FRET | Vif inh | Runt-SMMHC FRET
CCN(CC)c1ccc2cc(C(N)=O)c(=O)oc2c1 | 152.5* | i | 4.3 | 131.6* | 95.4*
Cc1ccc(S(=O)(=O)Nc2c(C)n(C)n(-c3ccccc3)c2=O)cc1C(=O)OCC(=O)N1CCCC(C)C1 (stereo unspecified) | 4.9 | i | -0.9 | 8.0 | 3.1
Cc1cc(C(=O)COc2cccc3cccnc23)c(C)n1C | 89.6* | i | 4.2 | 19.1 | -1.9
Cc1cccn2c(=O)c(/C=C(\C#N)S(=O)(=O)c3ccccc3)c(N3CCC(C(N)=O)CC3)nc12 | 9.9 | i | -7.3 | -0.1 | -13.5
Cc1ccc(/C=C2\Oc3c(ccc(O)c3CN3CCN(CCO)CC3)C2=O)cc1 | 35.4* | i | 3.4 | -3.0 | 90.0*
CCOC(=O)CSc1nc2sc3c(c2c(=O)n1-c1ccc(OC)cc1)CCN(C)C3 | -3.5 | i | x | -5.9 | x
COCCCNC(=O)c1cc2c(-c3cccc(OC)c3)nn(C)c2s1 | u | + | x | 1.3 | x
Cc1cc2occ(CC(=O)N(CC(C)C)c3c(N)n(Cc4ccccc4)c(=O)[nH]c3=O)c2cc1C | -1.8 | i | x | -10.4 | x
Cc1nn(CC(=O)N2CCC(N3CCCCC3)CC2)c(=O)c2c1sc1ccccc12 | 2.5 | i | x | -6.7 | x
Cn1c(N)c(S(=O)(=O)N2CCN(c3ccccc3Cl)CC2)c(=O)n(C)c1=O | 26.2* | i | x | -4.4 | x
N#C/C(=C/c1ccc(-c2ccc([N+](=O)[O-])cc2)o1)C(=O)Nc1nc(-c2cccs2)cs1 | x | x | x | 18.8 | x
CC(=O)c1cccc(NC(=O)NC2CC3CCCC(C2)N3CC(C)C)c1 (stereo unspecified) | -0.5 | i | -2.8 | 54.2* | 0.2
O=C(/C=C/c1ccc(OC(F)F)cc1)OCC(=O)N1CCC(c2ccccc2)=N1 | x | x | x | -3.1 | x
Cc1cccn2c(=O)c3cc(C#N)c(=O)n(-c4c(C)n(C)n(-c5ccccc5)c4=O)c3nc12 | 2.4 | x | 14.4 | -5.4 | 48.6
CCOC(=O)C1=C(CS(=O)(=O)c2ccc(C)cc2)NC(=O)NC1c1cc(OC)c(O)c(OC)c1 (stereo unspecified) | -2.0 | i | x | -7.8 | x
Cc1cccn2c(=O)c(/C=C(\C#N)C(=O)NC3CCS(=O)(=O)C3)c(N3CCC(C(N)=O)CC3)nc12 (stereo unspecified) | u | i | 134.0* | 1.9 | 63.2*
Cc1ccc(C)c(N=Cc2cc3c(cc2[N+](=O)[O-])OCO3)c1 | 2.9 | i | 6.9 | -3.2 | 11.4
O=c1[nH]c(Nc2ccccc2)cc2ccccc12 | 42.9* | i | -2.1 | 0.8 | -17.1
COc1ccccc1N1CCN(/N=C/c2cccc(O)c2)CC1 | 1.8 | i | x | -2.6 | x
CCCCn1c(=N)c(S(=O)(=O)c2ccc(Br)cc2)cc2c(=O)n3cccc(C)c3nc21 | -0.4 | i | x | 6.0 | x
CN(C)S(=O)(=O)c1ccc(N2CCCC2)c(C(=O)NNC(=O)c2ccccc2)c1 | x | x | x | 9.2 | x
CC1(C)Cc2c(c(N3CCOCC3)nc3snc(NC(=O)c4ccccc4)c23)CO1 | 3.2 | i | 0.2 | x | 0.4
CCN(CC)c1ccc(-c2nn3c(-c4cccnc4)nnc3s2)cc1 | 11.4 | i | 20.7 | 21.9 | 80.1*
O=C(C1=C(O)C(=O)N(Cc2cccnc2)C1c1ccccn1)c1cccs1 (stereo unspecified) | u | i | 1.7 | -3.7 | -8.2
Cc1cc(C)c2c(N)c(C(=O)NNC(=O)c3ccccc3)sc2n1 | 11.1 | i | 1.6 | 3.1 | 1.9
SMILES | RanGTP-Impb inh | Rce1 inhib | Runt-CBFb FRET | Vif inh | Runt-SMMHC FRET
Cc1cc(S(=O)(=O)N2CCN(c3ccccc3C)CC2)ccc1F | -2.0 | i | -1.2 | -0.1 | -1.4
CCC(C)NC(=O)CSC1=Nc2ccccc2C2=NC(CC(=O)NCc3ccc(F)cc3)C(=O)N12 (stereo unspecified) | 1.9 | + | -1.9 | 19.2 | 3.1
Cc1ccccc1NC(=S)NC1CCCC1 | -4.0 | i | x | 58.6* | x
Cc1cc(=O)oc2c(CN3CC(C)OC(C)C3)c(O)c(Cl)cc12 (stereo unspecified) | 33.6* | i | 108.2* | -0.5 | 135.9*
COCCCNC(=S)NCCCNc1nc2cc(C)cc(C)c2cc1C#N | -8.8 | i | 20.2 | -4.2 | 65.9*
Cc1ccc(Nc2nc3ccc(Cl)cc3n3cnnc23)cc1F | -1.5 | i | x | -1.9 | x
CC(=O)NCCN=Cc1sc2ccccc2c1O | 30.8* | i | 31.2 | 14.5 | 60.2*
Oc1sc(C=Nc2ccc(F)cc2)c2ccccc12 | -5.4 | i | -13.1 | 10.2 | -149.4
Cc1cc(OCC(=O)OCC(=O)N2CCCCC2)ccc1Cl | x | x | x | 5.6 | x
O=C(c1cc2nc(-c3ccccc3)cc(C(F)(F)F)n2n1)N1CCCC1 | x | x | x | -5.5 | x
COC(=O)/C(C#N)=C/c1c(Oc2cccc(C)c2C)nc2ccccn2c1=O | 4.0 | i | 6.1 | -7.7 | 8.1
CC(C)CNC(=O)Nc1ccc(F)c(Cl)c1 | 3.4 | + | -1.8 | x | -2.1
CC(C)CN(C(=O)c1cc(=O)[nH]c2ccccc12)c1c(N)n(Cc2ccccc2)c(=O)[nH]c1=O | 5.2 | i | x | -4.2 | x
Cc1[nH]n(-c2ccccc2)c(=O)c1C=Nc1ccc(S(=O)(=O)N=C(N)N)cc1 | -1.4 | i | -1.3 | -15.6 | -2.7
Clc1ccc(C2Nc3cccc4cccc(c34)N2)cc1Cl | 3.0 | i | x | 57.9* | x
O=C(Nc1cccc(C(=O)O)c1)/C(=C\c1ccccc1)NC(=O)c1cccc2ccccc12 | 4.6 | i | 0.6 | -1.0 | -5.1
O=C(Cc1ccc(Cl)cc1)NC1CC1 | 0.0 | i | 1.6 | 70.8* | -2.1
Cc1ccc2nc3c(cc(C#N)c(=N)n3CC3CCCO3)c(=O)n2c1 (stereo unspecified) | x | x | 10.8 | x | 42.1
Cc1ccc(-c2ccc(CCC(=O)O)n2NC(=O)c2cccs2)cc1 | 2.9 | i | 32.2 | -9.5 | 62.7*
Cc1ccc(-c2csc3nc4c5ccccc5c(NCCCN5CCOCC5)nn4c(=O)c23)cc1 | 3.0 | i | 2.0 | x | 15.1
COCCN(CCOC)Cc1c(O)ccc2c1O/C(=C\c1ccco1)C2=O | -57.3 | i | x | 6.1 | x
COC(=O)c1n[nH]c2ccccc12 | 24.2* | i | -0.3 | 23.4 | 6.7
CC1(C)CC(=O)C2=C(C1)OC(N)=C(C#N)C2c1ccccc1[N+](=O)[O-] (stereo unspecified) | 61.3* | i | 85.5* | -1.5 | 91.1*
COc1ncc(-c2cccc3nccn23)c(OC)n1 | x | x | x | 3.4 | x
COc1ccc(OC)c(N2C(=O)CC(Cc3cc(C)cc(C)c3)C2=O)c1 (stereo unspecified) | 31.2* | i | -5.2 | -1.3 | 1.0
N=c1c(C(=O)NCc2ccc3c(c2)OCO3)cc2c(=O)n3ccccc3nc2n1Cc1cccnc1 | 63.1* | i | 94.7* | 17.2 | 144.2*

Assay outcomes: PubChem BioAssay, several laboratories
